Only a selection was taken, and hits are over-represented in it overall.
CHOP UPR activ = activators of apoptotic CHOP UPR arm, primary screen, cell-based, CHO-CHOP luciferase reporter, luminescence, uHTS | activation, % at 10 µM | AID 449763, 2010 | UPR activation; percent of tunicamycin response over DMSO baseline | 0.34% of 330,000 active;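 active means at 10 µM dose, activation of 40% or more, normalized to positive control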;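 further: 100% = tunicamycin at 10 µg/mL and 0% = DMSO alone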
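System: CHO-CHOP luciferase reporter cell line; amount: 500 cells/well; buffer or medium: F12 medium containing 10% fetal bovine serum; incubation: 6 h compound exposure at 37 °C after overnight seeding; measured by: luciferase luminescence after 10 min with Steady-Glo reagent; evaluation: % reporter activation, DMSO baseline versus tunicamycin full activation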
Dynein cargo inh = inhibitors of GR-EGFP nuclear translocation, primary screen, dynein cargo transport inhibitor project, imaging, high-content, 3617.4 mouse cells; z-score, hits read low; 0.47% of 220,000 active; test concentration mostly 20 µM; stimulated with dexamethasone, 1 µM; stronger effect = lower value;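 active means plate z-score of nuclear minus cytoplasmic receptor signal below a set negative limit, without overly bright fluorescence or cell loss, cut at about -3.5 in these data, passing the limit was not always enough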;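 further: z-score of nuclear minus cytoplasmic ring GR-EGFP intensity difference per well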
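Buffer or medium: tet-free, stripped-serum medium; Also added: dexamethasone, 1.0 µM final; Technique: high-content fluorescence imaging after fixation; Times: 48 h induction, 1 h compound, 30 min dex at 37 °C; Read-out: per-cell GR-EGFP intensity, nucleus versus surrounding cytoplasmic ring, well-averaged.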
T cruzi repl = inhibitors of intracellular T. cruzi growth, primary screen, luminescence, NIH3T3 host cells; T. cruzi beta-gal in NIH3T3, 90 h; inhibition, % (test concentration not listed); 1.4% of 300,000 active; AID 1885, 2009;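 active means mean inhibition across valid replicates above about 55%, limit read from the data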;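 further: signal also drops with host cell toxicity which is not excluded here; 0% = plate median of DMSO wells and 100% = zero luminescence signal; higher percent means less beta-gal luminescence so fewer parasites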
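System: Mouse NIH/3T3 fibroblasts infected with β-gal-expressing T. cruzi Tulahuen C4 | Quantity: NIH/3T3 cells, 5,000 per well | Reagent: 5000 reporter trypomastigotes per well | Dosing: Compound pinned at 50 nL/well, DMSO | Schedule: 3 h host attachment, then at least 90 h co-culture | Detection: GalScreen luminescence, 60 min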
L major viab = Leishmania major promastigote growth inhibition, primary screen; Leishmania major promastigotes, resazurin fluorescence viability; inhibition, % at 10 µM; 9% of 200,000 active; in the data active means inhibition above about 50%;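 further: promastigotes grown with compound for 44 hours at 28 °C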
XBP1 UPR activ = activators of adaptive XBP1 UPR arm, primary screen, cell-based, CHO-XBP1 luciferase reporter, luminescence, uHTS; activation, % at 20 µM; IRE1-XBP1 UPR activation; percent of tunicamycin response, DMSO as zero; AID 463104, 2010; 0.33% of 330,000 active;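 active means versus positive control, 20 µM dose yields 30% or more activation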;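 further: 100% = tunicamycin at 10 µg/mL and 0% = DMSO only wells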
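incubation = overnight seeding at 37 °C, 6 h compound treatment at 37 °C | assay system = CHO-XBP1 cells stably carrying IRE1-XBP1-driven luciferase reporter | input = 1000 cells per well | detection = luciferase luminescence | dosing = single point, 20 µM final compound, 1% DMSO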
CHOP inh = inhibitors of CHOP promoter induction, primary screen, cell-based, unfolded protein response, luciferase reporter | inhibition, % at 10 µM | 3.8% of 220,000 active | CHO-K1 CHOP-promoter luciferase, tunicamycin-induced, 15-18 h;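 active means compounds that reduced the stress-induced luciferase reporter signal by more than about 70% of percent inhibition, limit read from the data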;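 further: 0% = tunicamycin plus vehicle and 100% = wells without tunicamycin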
Active calls of the source: *; x = no result shown.

SMILES | CHOP UPR activ | Dynein cargo inh | T cruzi repl | L major viab | XBP1 UPR activ | CHOP inh
Cc1cc(C)n(CCNS(=O)(=O)c2ccccc2)n1 | 5 | x | -7 | x | 3 | x
CN(C)CCn1c(=O)n(Cc2ccco2)c(=O)c2c3c(sc21)CCCCC3 | -1 | -0.75 | 55* | 88* | 4 | 31
FC(F)Sc1ccc(N=C2NN=C(c3ccc4c(c3)OCCO4)CS2)cc1 | 1 | 1.7 | 69* | 55* | 0 | 9
CCN(CC)c1ccc(C(=O)NC(=S)Nc2cc(S(=O)(=O)N3CCOCC3)ccc2-n2cncn2)cc1 | 7 | 0.57 | 16 | 68* | 2 | 27
NS(=O)(=O)c1ccc(CCNC(=S)NC(=O)c2ccccc2Br)cc1 | -2 | x | x | x | -1 | x
O=C(OCc1nc2ccc(Cl)cc2n1CCO)c1ccccc1C(=O)c1ccccc1 | 2 | -1.3 | -5 | 60* | -1 | 19
CC1CCN(S(=O)(=O)c2cccc(C(=O)Nc3ccccc3)c2)CC1 | -2 | 1.4 | -1 | 29 | -2 | 1
NC(=S)N/N=C/c1ccc2cccc(OCc3ccccc3)c2n1 | 1 | x | 44 | x | 10 | x
CCC(CC)c1nnc(NC(=O)CSCC(=O)Nc2cc(C)on2)s1 | -2 | x | 0 | x | 2 | x
NS(=O)(=O)OCc1ccc(C(F)(F)F)cc1 | -2 | x | 1 | x | 3 | x
c1ccc2c(NCCc3c[nH]c4ccccc34)c3ccccc3nc2c1 | 3 | x | 63* | x | 5 | x
CC(C(=O)N1CCc2ccccc21)N(C)CC(=O)Nc1cccc(F)c1 (stereo unspecified) | 0 | x | x | x | -3 | x
COc1cc(CN2CCN(C3CCC3)CC2CCO)cc(OC)c1 (stereo unspecified) | 0 | x | -10 | x | -5 | x
COc1cc(S(=O)(=O)N2CCOCC2)ccc1NC(=O)CN1c2cccc3cccc(c23)S1(=O)=O | 0 | 0.19 | -13 | 10 | -1 | 10
COCCn1c(Cc2ccccc2)nnc1SCC(=O)Nc1oc(C)c2c(C)n[nH]c(=O)c12 | -2 | x | 8 | x | 1 | x
CCOc1ccc(NC(=O)CN2CCN(C3c4ccccc4-c4ccccc43)CC2)cc1 | 1 | 0.13 | 21 | 90* | -1 | 44
OCCN1CCN(C2CCC(c3ccc(F)cc3)c3ccc(F)cc32)CC1 (stereo unspecified) | 1 | x | 39 | x | 1 | x
COc1ccc(Nc2cc(C)nc3c(C)cccc23)cc1OC | 0 | x | 7 | x | -7 | x
O=C(O)CCn1cc(C2CC(c3ccccc3)=NN2c2ccccc2)c(-c2ccccc2)n1 (stereo unspecified) | 0 | 1.2 | -2 | -3 | 0 | 80*
COc1ccc(C)cc1Nc1n[n+](-c2ccccc2)c(-c2ccc(OC)c(OC)c2OC)s1 | 4 | x | 55* | x | 0 | x
CCn1c(SCC(=O)c2c(N)n(C3CC3)c(=O)[nH]c2=O)nc2cc(S(N)(=O)=O)ccc21 | 0 | x | x | x | 2 | x
CCSc1nnc(NC(=O)c2ccccc2)s1 | 3 | 0.3 | -4 | -4 | -1 | -155
Cc1cccc(OC(=O)Cn2c(C(F)(F)F)nc3ccccc32)c1 | -2 | -0.4 | -4 | -10 | -2 | 5
Cc1cc(C)n(-c2ccc(C(=O)Nc3nc4ccccc4s3)cc2)n1 | 5 | -0.29 | 17 | -7 | 7 | 90*
Cc1ccc(CN2CCN(CC(=O)NCCCN3CCN(c4ccc(F)cc4)CC3)C2=O)cc1 | -1 | 0.42 | 16 | -1 | -1 | 73*
SMILES | CHOP UPR activ | Dynein cargo inh | T cruzi repl | L major viab | XBP1 UPR activ | CHOP inh
Cc1ccc(NC(=O)CS(=O)CC(=O)NC2CCN(Cc3ccccc3)CC2)c(C)c1 (stereo unspecified) | 1 | 0.21 | -9 | -4 | 0 | -5
CC(C)(C)c1ccc2c(c1)OC(C(=O)N/N=C\c1ccncc1)CO2 (stereo unspecified) | 1 | -0.26 | 0 | x | 2 | 11
CCC(C)(C(=O)NC1CCCCC1)N(C(=O)C1CCC(=O)N1)c1ccc(C)cc1 (stereo unspecified) | 0 | -0.97 | x | -8 | 0 | 71*
CC1C2CC(C/C2=N/NC(=O)c2cccs2)C1(C)C (stereo unspecified) | 0 | -0.56 | 20 | 95* | -1 | -5
CC(=O)N/C(=N\c1nc(C)cc(C)n1)Nc1ccc2ccccc2c1 | 1 | x | 20 | x | -4 | x
O=C(O)C1CC=CCC1C(=O)Nc1ccc(N2CCN(Cc3ccccc3)CC2)cc1 (stereo unspecified) | -2 | -0.61 | 8 | -2 | -1 | 26
N#Cc1c(-c2ccco2)cc(-c2ccccn2)nc1N | 2 | 0.32 | -18 | 78* | -1 | -45
O=C1C(Cl)=C(N2CCCCCC2)C(=O)N1c1ccccc1 | -3 | 0.17 | 8 | 2 | 0 | 51
CN1CCN(C(=O)Nc2ccc3c(c2)N(C)C(=O)c2ccccc2S3)CC1 | 0 | 0.41 | 24 | 98* | -3 | -17
O=[N+]([O-])c1cc(C(F)(F)F)ccc1NCCCCNS(=O)(=O)c1ccc2ccccc2c1 | -1 | 0.29 | 15 | -4 | -3 | 83*
Nc1nonc1C(=O)NCCNCc1cc(Br)ccc1OCc1ccccc1F | 4 | 1.8 | 29 | 66* | 0 | x
C=CCN1C(=O)/C(=C\C=C2\N(C)c3ccccc3C2(C)C)SC1=S | 2 | -0.24 | 52 | 20 | -2 | 45
CN(C)CCCN(C(=O)c1ccc2c(c1)OCCO2)c1nc2ccc(Cl)cc2s1 | 0 | x | 42 | x | 5 | x
Cc1ccc(N/N=C(\Cc2nc3ccccc3[nH]2)c2ccccc2)cc1 | x | 0.44 | x | 88* | x | 19
COCCCNC1=C(Cl)C(=O)c2ccccc2C1=O | 5 | 0.47 | 2 | x | 3 | -24
COc1ccc(Cc2nnc(N/N=C/c3ccc(O)cc3)[nH]c2=O)cc1OC | -1 | -0.084 | 11 | 98* | -1 | 84*
Cc1nc2sc3c(c2c2nc(-c4ccco4)nn12)CCCC3 | x | -0.25 | x | 2 | x | 49
CCC(C)Sc1cccc(-c2nc3ccc(C)cn3c2NC2CCCCC2)c1 (stereo unspecified) | -1 | x | 20 | x | -4 | x
Cc1ccc(CN2C3CCCC2CC(NC(=O)c2ccc(C)cc2)C3)cc1 (stereo unspecified) | -2 | -0.021 | 8 | 81* | 1 | 40
CCNC(=S)N1CCn2cccc2C1c1ccc(F)cc1 (stereo unspecified) | -2 | 0.75 | -10 | -7 | 1 | 4

Screens from PubChem.
